Experiments:
[1] = tested on: A549; test: Cytotoxicity against human A549 cells by sulforhodamine B method; format: functional, cell-based
[2] = tested on: SNB-19; test: Cytotoxicity against human SNB19 cells by sulforhodamine B method; format: functional, cell-based
[3] = tested on: OVCAR-3; test: Cytotoxicity against human OVCAR-3 cells by sulforhodamine B method; format: functional, cell-based
[4] = tested on: SK-MEL-28; test: Cytotoxicity against human SK-MEL-28 cells by sulforhodamine B method; format: functional, cell-based
[5] = tested on: CAKI-1; test: Cytotoxicity against human Caki1 cells by sulforhodamine B method; format: functional, cell-based
[6] = tested on: HCT-116; test: Cytotoxicity against human HCT116 cells by sulforhodamine B method; format: functional, cell-based
[7] = tested on: PANC-1; test: Cytotoxicity against human PANC1 cells by sulforhodamine B method; format: functional, cell-based
[8] = tested on: MDA-MB-231; test: Cytotoxicity against human MDA-MB-231 cells by sulforhodamine B method; format: functional, cell-based
[9] = tested on: PC-3; test: Cytotoxicity against human PC3 cells by sulforhodamine B method; format: functional, cell-based
[10] = tested on: HeLa; test: Induction of apoptosis in human HeLa cells at 100 nM after 24 hrs using propidium iodide/annexin V staining by flow cytometry relative to control; format: functional
Procedure, shortened: (§1)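 Annexin V/PI apoptosis assay: HeLa cells given compound (50–500 nM, 24 h) or no treatment, then co-stained with FITC-annexin V and propidium iodide. Phosphatidylserine externalization was scored by flow cytometry, with early apoptotic (annexin V-positive) and late apoptotic quadrants read separately.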

[11] = tested on: HeLa; test: Cell cycle arrest in human HeLa cells assessed as accumulation at G1 phase at 500 nM after 24 hrs using propidium iodide staining by flow cytometry relative to control; format: functional
Procedure, shortened: (§2)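 HeLa cells exposed 24 h to compound (50–500 nM range) or left untreated, then washed and harvested. DNA was stained with propidium iodide and cell-cycle phase distribution measured by flow cytometry.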

[12] = tested on: HeLa; test: Cell cycle arrest in human HeLa cells assessed as accumulation at G1 phase at 50 nM after 24 hrs using propidium iodide staining by flow cytometry relative to control; format: functional; procedure, shortened: as §2
[13] = tested on: HeLa; test: Cell cycle arrest in human HeLa cells assessed as accumulation at S phase at 200 nM after 24 hrs using propidium iodide staining by flow cytometry relative to control; format: functional; procedure, shortened: as §2
[14] = tested on: HeLa; test: Induction of apoptosis in human HeLa cells at 300 nM after 24 hrs using propidium iodide/annexin V staining by flow cytometry relative to control; format: functional; procedure, shortened: as §1
[15] = tested on: HeLa; test: Cell cycle arrest in human HeLa cells assessed as accumulation at G2/M phase at 200 nM after 24 hrs using propidium iodide staining by flow cytometry relative to control; format: functional; procedure, shortened: as §2
[16] = tested on: HeLa; test: Cell cycle arrest in human HeLa cells assessed as accumulation at G1 phase at 200 nM after 24 hrs using propidium iodide staining by flow cytometry relative to control; format: functional; procedure, shortened: as §2
[17] = tested on: HeLa; test: Induction of apoptosis in human HeLa cells at 200 nM after 24 hrs using propidium iodide/annexin V staining by flow cytometry relative to control; format: functional; procedure, shortened: as §1
[18] = tested on: HeLa; test: Cell cycle arrest in human HeLa cells assessed as accumulation at G2/M phase at 300 nM after 24 hrs using propidium iodide staining by flow cytometry relative to control; format: functional; procedure, shortened: as §2
[19] = tested on: HeLa; test: Cell cycle arrest in human HeLa cells assessed as accumulation at G2/M phase at 500 nM after 24 hrs using propidium iodide staining by flow cytometry relative to control; format: functional; procedure, shortened: as §2
[20] = tested on: HeLa; test: Cell cycle arrest in human HeLa cells assessed as accumulation at G2/M phase at 50 nM after 24 hrs using propidium iodide staining by flow cytometry relative to control; format: functional; procedure, shortened: as §2
[21] = tested on: HeLa; test: Induction of apoptosis in human HeLa cells at 500 nM after 24 hrs using propidium iodide/annexin V staining by flow cytometry relative to control; format: functional; procedure, shortened: as §1
[22] = tested on: HeLa; test: Cell cycle arrest in human HeLa cells assessed as accumulation at S phase at 50 nM after 24 hrs using propidium iodide staining by flow cytometry relative to control; format: functional; procedure, shortened: as §2
[23] = tested on: HeLa; test: Cell cycle arrest in human HeLa cells assessed as accumulation at S phase at 300 nM after 24 hrs using propidium iodide staining by flow cytometry relative to control; format: functional; procedure, shortened: as §2
[24] = tested on: HeLa; test: Cell cycle arrest in human HeLa cells assessed as accumulation at G1 phase at 300 nM after 24 hrs using propidium iodide staining by flow cytometry relative to control; format: functional; procedure, shortened: as §2
[25] = tested on: HeLa; test: Cell cycle arrest in human HeLa cells assessed as accumulation at G2/M phase at 100 nM after 24 hrs using propidium iodide staining by flow cytometry relative to control; format: functional; procedure, shortened: as §2
[26] = tested on: HeLa; test: Cell cycle arrest in human HeLa cells assessed as accumulation at S phase at 500 nM after 24 hrs using propidium iodide staining by flow cytometry relative to control; format: functional; procedure, shortened: as §2
[27] = tested on: HeLa; test: Induction of apoptosis in human HeLa cells at 50 nM after 24 hrs using propidium iodide/annexin V staining by flow cytometry relative to control; format: functional; procedure, shortened: as §1
[28] = tested on: HeLa; test: Cell cycle arrest in human HeLa cells assessed as accumulation at G1 phase at 100 nM after 24 hrs using propidium iodide staining by flow cytometry relative to control; format: functional; procedure, shortened: as §2
[29] = tested on: HeLa; test: Cell cycle arrest in human HeLa cells assessed as accumulation at S phase at 100 nM after 24 hrs using propidium iodide staining by flow cytometry relative to control; format: functional; procedure, shortened: as §2

Compound	IC50 [1]	IC50 [2]	IC50 [3]	IC50 [4]	IC50 [5]	IC50 [6]	IC50 [7]	IC50 [8]	IC50 [9]	other results
Cc1ccc2c(N)nc(-c3ccccc3C)cc2c1	162 nM									
COc1cccc(-c2cc3ccc(C)cc3c(N)n2)c1	447 nM	480 nM	240 nM	410 nM	140 nM	210 nM	470 nM	170 nM	420 nM	
Cc1ccccc1-c1cc2c(N(C)C)cccc2c(N)n1	> 10000 nM	> 10000 nM	> 10000 nM	> 10000 nM	> 10000 nM	> 10000 nM	> 10000 nM	> 10000 nM	> 10000 nM	
COc1cc2cc(-c3ccccc3)nc(N)c2cc1OC	129 nM	710 nM	270 nM	750 nM	590 nM	520 nM	670 nM	440 nM	580 nM	
COc1cc2cc(-c3ccccc3C)nc(N)c2cc1OC	437 nM	560 nM	380 nM	910 nM	670 nM	780 nM	830 nM	540 nM	1250 nM	
Cc1ccc2c(N)nc(-c3ccc4c(c3)OCO4)cc2c1	141 nM	230 nM	160 nM	220 nM	110 nM	160 nM	220 nM	130 nM	190 nM	
COc1ccc(-c2cc3cc(C)ccc3c(N)n2)c(C)c1	170 nM	280 nM	170 nM	290 nM	120 nM	170 nM	240 nM	150 nM	250 nM	
Cc1cccc(-c2cc3cc(C)ccc3c(N)n2)c1	182 nM	210 nM	150 nM	250 nM	160 nM	180 nM	200 nM	150 nM	220 nM	
COc1cccc(-c2cc3cc(C)ccc3c(N)n2)c1	107 nM	750 nM	470 nM	720 nM	690 nM	590 nM	1280 nM	570 nM	1190 nM	
Cc1ccc2c(N)nc(-c3c(C)cccc3C)cc2c1	380 nM	240 nM	160 nM	230 nM	120 nM	170 nM	210 nM	140 nM	240 nM	
COc1cc(OC)cc(-c2cc3cc(OC)c(OC)cc3c(N)n2)c1	282 nM	400 nM	190 nM	690 nM	540 nM	770 nM	700 nM	400 nM	720 nM	
CN(C)c1cccc2c(N)nc(-c3ccccc3)cc12	> 10000 nM	> 10000 nM	> 10000 nM	> 10000 nM	> 10000 nM	> 10000 nM	> 10000 nM	> 10000 nM	> 10000 nM	
COc1ccc(-c2cc3c(N(C)C)cccc3c(N)n2)cc1OC	> 10000 nM	> 10000 nM	> 10000 nM	> 10000 nM	> 10000 nM	> 10000 nM	> 10000 nM	> 10000 nM	> 10000 nM	
COc1cccc(-c2cc3cc(OC)c(OC)cc3c(N)n2)c1	759 nM	220 nM	74 nM	230 nM	170 nM	160 nM	190 nM	140 nM	180 nM	Activity [10]: 6.14%; Activity [11]: 8.25%; Activity [12]: 48.83%; Activity [13]: 11.36%; Activity [14]: 9.78%; Activity [15]: 73.06%; Activity [16]: 15.58%; Activity [17]: 8.8%; Activity [18]: 83.14%; Activity [19]: 86.98%; Activity [20]: 35.8%; Activity [21]: 12.52%; Activity [22]: 15.37%; Activity [23]: 6.6%; Activity [24]: 10.26%; Activity [25]: 48.59%; Activity [26]: 4.77%; Activity [27]: 5.92%; Activity [28]: 35.29%; Activity [29]: 16.12%
COc1ccc(-c2cc3cc(C)ccc3c(N)n2)cc1OC	562 nM	2150 nM	570 nM	1410 nM	510 nM	850 nM	1750 nM	660 nM	2690 nM	
Cc1ccc2cc(-c3ccccc3C)nc(N)c2c1	53.7 nM	160 nM	100 nM	180 nM	140 nM	120 nM	200 nM	75 nM	260 nM	
